Here are results for 59 compounds from ChEMBL document CHEMBL2321819, “Design of potent poxvirus inhibitors of the heterodimeric processivity factor required for viral replication” (J Med Chem, 2013).

Active and inactive are the calls of the source. No cut-off for these calls is given here.

Series [1] deals with Vaccinia virus. In words: Antiviral activity against Vaccinia virus WR infected in African green monkey BSC1 cells after overnight incubation by crystal violet staining-based plaque reduction assay. Particulars: Orthopoxvirus vaccinia, BSC-1. Format: functional, organism-based. (In general: Plaques are areas of infected cells; plaque reduction assays count them against a control.)

In series [2] the test system is BSC-1. The series is described as follows: (§1) Cytotoxicity against African green monkey BSC1 cells after 20 hrs by lactate dehydrogenase assay. Format: cell-based. Particulars: chlorocebus aethiops, bsc-1, 20 h. The method in brief: (§2)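 Cytotoxicity in BSC-1 cells was measured by LDH release, with Neutral Red also used. Assays were run in triplicate and repeated at least twice. CC50 was obtained from a variable-slope four-parameter nonlinear regression fit. Values ≥100 μM were called not active.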

Series [3] deals with BSC-1. In words: Inhibition of 1 MOI of Vaccinia virus WR DNA polymerase processivity factor A20NT100-D4 complex infected in African green monkey BSC1 cells assessed as decrease in A4 protein level after 12 hrs by Western blotting analysis. Type of series: cell-based. On the technique in general: In western blotting, separated proteins are transferred to a membrane and probed.

Series [4] in a line: Selectivity index, ratio of CC50 for African green monkey BSC1 cells to IC50 for Vaccinia virus WR. Type of series: functional, BSC-1.
Series [5] has as its system Vaccinia virus. In words: Antiviral activity against 5 MOI of Vaccinia virus WR infected in African green monkey BSC1 cells assessed as decrease in virus-induced cytopathicity at 1 uM after 8 hrs relative to vehicle-treated control. Type of series: functional, organism-based. Particulars: Orthopoxvirus vaccinia, BSC-1. A general note: Damage to the host cells serves as the signal in cytopathic effect assays.

Series [6] deals with BSC-1. The series is described as follows: Inhibition of 5 MOI of Vaccinia virus WR DNA polymerase processivity factor A20NT100-D4 complex coexpressing recombinant L1 protein infected in African green monkey BSC1 cells assessed as reduction in EGFP expression at 1 uM after 8 hrs by fluorescence microscopic analysis. Type of series: cell-based.
Series [7] has as its system BSC-1. In words: Inhibition of 1 MOI of Vaccinia virus WR DNA polymerase processivity factor A20NT100-D4 complex infected in African green monkey BSC1 cells assessed as decrease in E3 protein level at 1 uM after 8 hrs by Western blotting analysis. Format: cell-based.
Series [8] deals with Vaccinia virus. In words: Antiviral activity against 5 MOI of Vaccinia virus WR infected in African green monkey BSC1 cells assessed as decrease in virus-induced cytopathicity at 1 uM after 8 hrs relative to cidofovir. Type of series: functional, organism-based. Particulars: Orthopoxvirus vaccinia, BSC-1.
Series [9] deals with BSC-1. In words: Inhibition of 1 MOI of Vaccinia virus WR DNA polymerase processivity factor A20NT100-D4 complex infected in African green monkey BSC1 cells assessed as decrease in BrdU incorporation at 1 uM after 4 to 8 hrs by DAPI staining-based confocal microscopic analysis. Format: cell-based.
In series [10] the test system is BSC-1. In words: Inhibition of 5 MOI of Vaccinia virus WR DNA polymerase processivity factor A20NT100-D4 complex coexpressing recombinant L1 protein infected in African green monkey BSC1 cells assessed as reduction in EGFP expression at 100 uM after 8 hrs by fluorescence microscopic analysis. Format: cell-based.
A short description of series [11]: as §1. Particulars: chlorocebus aethiops, BSC-1 cells. Type of series: cell-based, BSC-1. Put shortly: as §2

Usually IC50 stands for the concentration at which inhibition is half-maximal. The compound `Cc1cccc2[nH]c(C(=O)O)c(Sc3ccc(Cl)cc3)c12` had an IC50 in series [1] of 86 µM.

Consider `Cc1ccc(Sc2c(C(=O)O)[nH]c3cc(C)ccc23)cc1`, for which the IC50 in series [1] is no less than 100 µM.

On to `CCOC(=O)c1[nH]c2ccc(C)cc2c1Sc1ccc(Cl)cc1`, for which the IC50 in series [1] was no less than 100 µM.

Compound `Cc1cccc2c(Sc3cc(Cl)c(Cl)cc3Cl)c(C(=O)O)[nH]c12` registered a 50% inhibitory concentration (IC50) in series [1] of 21 µM.

Consider `Cc1ccc(C)c2c(Sc3ccc(Cl)cc3)c(C(=O)O)[nH]c12`, for which the IC50 in [1] was found to be 50 µM.

As for `Cc1ccc2c(Sc3ccc(Br)cc3)c(C(=O)O)[nH]c2c1`, the IC50 in [1] was no less than 100 µM.

For `O=C(O)c1[nH]c2cc(Br)ccc2c1Sc1ccc(Cl)cc1`, in [1], the IC50 amounted to 51 µM.

For `Cc1cccc2c(Sc3ccc(Cl)cc3)c(C(=O)O)[nH]c12`, the IC50 in series [1] is 74 µM.

`Cc1ccc2c(Sc3ccc(C(=O)O)cc3)c(C(=O)O)[nH]c2c1`: in series [1], the IC50 was no less than 100 µM.

In series [1], `O=C(O)c1[nH]c2cc(F)ccc2c1Sc1ccc(Cl)cc1` gave a half-maximal inhibitory concentration (IC50) of 40 µM.

In series [1], `CCc1ccc2c(Sc3cc(Cl)cc(Cl)c3)c(C(=O)O)[nH]c2c1` displayed an IC50 of 9 µM.

As for `COc1cccc2[nH]c(C(=O)O)c(Sc3ccc(Cl)cc3)c12`, in series [1], the IC50 is no less than 100 µM.

On to `CCc1ccc2c(Sc3ccc(Cl)c(Cl)c3)c(C(=O)O)[nH]c2c1`, for which the IC50 in [1] worked out at 42 µM.

`Cc1ccc2c(Sc3ccc(C(F)(F)F)cc3)c(C(=O)O)[nH]c2c1`: the IC50 in series [1] is 33 µM.

One may read the CC50 as the concentration giving 50% cytotoxicity. The compound `Cc1ccc2c(Sc3cc(Cl)cc(Cl)c3)c(CCC(N)=O)[nH]c2c1` had a CC50 in [2] of 16 µM. Also, the inhibition result in series [3] was “Dose-dependent effect”. For the same compound, the “Ratio CC50/IC50” value in [4] is given as 374. Besides, the result in series [5] and in series [8] was Active. For the same compound, the inhibition result in series [6], in [7] and in series [9] was “Active” in each case. The IC50 in series [1] was 0.042 µM.

In series [1], `CCOC(=O)c1[nH]c2cccc(C)c2c1Sc1ccc(Cl)cc1` registered an IC50 of no less than 100 µM.

The compound `Cc1ccc2c(c1)c(Sc1ccc(Cl)cc1)c(C(=O)O)n2C` showed an IC50 in [1] of no less than 100 µM.

In turn, `Cc1cccc2[nH]c(C(=O)OC(C)C)c(Sc3ccc(Cl)cc3)c12` came in with an IC50 in series [1] of no less than 100 µM.

Consider `Cc1ccc2c(Sc3cccc(Cl)c3)c(C(=O)O)[nH]c2c1`, for which the IC50 in [1] amounted to 51 µM.

Consider `Cc1ccc2c(Sc3ccc(Cl)c(Cl)c3)c(C(=O)O)[nH]c2c1`, for which, in series [1], the IC50 was 34 µM.

`Cc1ccc2c(Sc3ccc(C(F)(F)F)cc3[N+](=O)[O-])c(C(=O)O)[nH]c2c1` gave an IC50 in series [1] of no less than 100 µM.

Regarding `O=C(O)c1[nH]c2cc(Cl)ccc2c1Sc1ccc(Cl)cc1`, the IC50 in [1] was found to be 47 µM.

`Nc1ccn(C[C@@H](CO)OCP(=O)(O)O)c(=O)n1`: the inhibition result in series [10] is “Active”.

In the case of `Cc1ccc2c(Sc3cc(Cl)cc(Cl)c3)c(C(=O)O)[nH]c2c1`, the midpoint of cytotoxicity in series [2], the CC50, lay at 75 µM. In addition, in [4], the “Ratio CC50/IC50” value came to 11. The IC50 in series [1] is 7 µM.

In series [1], `COC(=O)c1[nH]c2cc(C)ccc2c1Sc1ccccc1` yielded an IC50 of 10 µM.

`COC(=O)c1[nH]c2ccc(C)cc2c1Sc1ccc(Cl)cc1` displayed an IC50 in series [1] of no less than 100 µM.

`CCc1ccc2c(Sc3ccc(Cl)cc3)c(C(=O)O)[nH]c2c1` returned an IC50 in series [1] of 36 µM.

`Cc1ccc2c(Sc3ccc(Cl)cc3)c(C(=O)O)[nH]c2c1` showed an IC50 in series [1] of 82 µM.

In [1], `Cc1ccc2c(Sc3cccc(F)c3)c(C(=O)O)[nH]c2c1` registered an IC50 of 69 µM.

In [1], `COC(=O)c1ccc(Sc2c(C(=O)O)[nH]c3cccc(C)c23)cc1` showed an IC50 of no less than 100 µM.

In turn, `COc1ccc(Sc2c(C(=O)O)[nH]c3cc(C)ccc23)cc1` had an IC50 in series [1] of no less than 100 µM.

In [1], `COC(=O)c1[nH]c2cc(C)ccc2c1Sc1ccc(Cl)cc1` displayed an IC50 of 19 µM.

`Cc1cccc2[nH]c(C(=O)Oc3ccccc3)c(Sc3ccc(Cl)cc3)c12` yielded an IC50 in series [1] of no less than 100 µM.

The compound `Cc1cccc2c(Sc3ccc(Cl)c(Cl)c3)c(C(=O)O)[nH]c12` yielded an IC50 in series [1] of 35 µM.

`Cc1ccc2[nH]c(C(=O)O)c(Sc3ccc(Cl)cc3)c2c1` had an IC50 in [1] of 46 µM.

`O=C(O)c1[nH]c2ccccc2c1Sc1cc(Cl)cc(Cl)c1`: the IC50 in series [1] was found to be 43 µM.

As for `Cc1ccc2[nH]c(C(=O)Oc3ccccc3)c(Sc3ccc(Cl)cc3)c2c1`, in series [1], the IC50 was no less than 100 µM.

Compound `CCCCCCNC(=O)CCc1[nH]c2cc(C)ccc2c1Sc1cc(Cl)cc(Cl)c1` yielded a CC50 in series [2] of 27 µM. Besides, the IC50 in series [1] was no less than 100 µM.

As for `Cc1ccc2[nH]c(C(=O)OC(C)C)c(Sc3ccc(Cl)cc3)c2c1`, the IC50 in series [1] was no less than 100 µM.

In series [1], `Cc1cccc2[nH]c(C(=O)OCc3ccccc3)c(Sc3ccc(Cl)cc3)c12` returned an IC50 of no less than 100 µM.

`Cc1ccc2c(Sc3cc(Cl)cc(Cl)c3)c(CCCC(N)=O)[nH]c2c1` came in with a CC50 at 20 h in [11] of no less than 100 µM. For the same compound, the IC50 in series [1] stood at 0.208 µM.

`CNC(=O)c1[nH]c2cc(C)ccc2c1Sc1cc(Cl)cc(Cl)c1` showed an IC50 in series [1] of no less than 100 µM.

`Cc1cccc2[nH]c(C(=O)O)c(Sc3cc(Cl)c(Cl)cc3Cl)c12` returned an IC50 in [1] of 18 µM.

Compound `Cc1ccc2c(Sc3ccccc3)c(C(=O)O)[nH]c2c1` showed an IC50 in series [1] of no less than 100 µM.

Regarding `COC(=O)c1c(Sc2ccc(Cl)cc2)c2cc(C)ccc2n1C`, in series [1], the IC50 is no less than 100 µM.

`Cc1ccc(Sc2c(C(=O)O)[nH]c3cccc(C)c23)cc1` came in with an IC50 in [1] of no less than 100 µM.

On to `Cc1cccc2[nH]c(C(=O)O)c(Sc3ccc([N+](=O)[O-])cc3)c12`, for which the IC50 in [1] was no less than 100 µM.

On to `Cc1ccc2[nH]c(C(=O)OCc3ccccc3)c(Sc3ccc(Cl)cc3)c2c1`, for which the IC50 in [1] is no less than 100 µM.

For `Cc1ccc2c(Sc3cc(Cl)cc(Cl)c3)c(CCC(=O)O)[nH]c2c1`, the CC50 in series [2] is 36 µM. Also, the “Ratio CC50/IC50” value in [4] stood at 152. In series [1], this compound gave a half-maximal inhibitory concentration (IC50) of 0.244 µM.

Take `COc1ccc(Sc2c(C(=O)O)[nH]c3cccc(C)c23)cc1`: the IC50 in series [1] is no less than 100 µM.

Take `Cc1ccc2c(Sc3cc(Cl)cc(Cl)c3)c(CC(N)=O)[nH]c2c1`: half-maximal cytotoxicity in [2] (CC50) was put at 26 µM. Also, the “Ratio CC50/IC50” value in series [4] was found to be 570. In [1], this compound had an IC50 of 0.046 µM.

In series [1], `O=C(O)c1[nH]c2ccccc2c1Sc1ccc(Cl)cc1` came in with an IC50 of no less than 100 µM.

In series [1], `Cc1ccc2c(Sc3ccc(Cl)cc3Cl)c(C(=O)O)[nH]c2c1` came in with an IC50 of 37 µM.

Compound `CCn1c(C(=O)OC)c(Sc2ccc(Cl)cc2)c2cc(C)ccc21` displayed an IC50 in series [1] of 39 µM.

In turn, `COC(=O)c1[nH]c2c(C)cccc2c1Sc1ccc(Cl)cc1` gave an IC50 in series [1] of 23 µM.

Take `CCn1c(C(=O)O)c(Sc2ccc(Cl)cc2)c2cc(C)ccc21`: the IC50 in [1] came to 86 µM.

In series [1], `COC(=O)c1[nH]c2cc(C)ccc2c1Sc1cc(Cl)cc(Cl)c1` registered a half-maximal inhibitory concentration (IC50) of no less than 100 µM.

As for `COC(=O)c1[nH]c2cccc(C)c2c1Sc1ccc(Cl)cc1`, in series [1], the IC50 was determined as 21 µM.

On to `Cc1ccc2c(Sc3cc(Cl)c(Cl)cc3Cl)c(C(=O)O)[nH]c2c1`, for which 25 µM corresponded to half-maximal inhibition in [1] (IC50).
